In ChEMBL document CHEMBL4266037, “Discovery and Characterization of Cyclotides from Rinorea Species” (J Nat Prod, 2018):
Positions of bridges follow the written chain, without caps; N, C: chain ends. Residues, ends and D or L forms follow the SMILES beside them.

Legend:
[1] = system: HFF-1; experiment: Cytotoxicity against human HFF1 after 24 hrs by MTT assay; format: cell-based; conditions: HFF-1, 24 h
Outline: (§1)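 Cells seeded at 3 × 10^3 per well and grown 24 h at 37 °C in 5% CO2. Media: HUVEC in 10% FBS/EBM-2 with supplements; HFF-1 in 15% FBS/DMEM; HT-29 and MDA-MB-231 in 10% FBS/DMEM; MM96L in 10% FBS/RPMI with 2 mM L-glutamine and 1 mM pyruvate. Switched to serum-free medium, then paclitaxel 0.00075–10 μM for 24 or 48 h. MTT added 3 h, formazan taken up in DMSO, A600. Triplicate; IC50 from sigmoidal fit.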

[2] = system: MDA-MB-231; experiment: Cytotoxicity against human MDA-MB-231 after 24 hrs by MTT assay; format: functional, cell-based; conditions: MDA-MB-231, 24 h; outline: as §1
[3] = system: HT-29; experiment: Cytotoxicity against human HT-29 after 24 hrs by MTT assay; format: functional, cell-based; conditions: HT-29, 24 h; outline: as §1
[4] = system: Erythrocyte; experiment: Hemolytic activity against human RBC after 1 hr; format: ADME, cell-based
Outline: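 Human red blood cells exposed to test peptides at 0.003–10 μM, with melittin at 0.15–20 μM as the lysis positive control. IC50 given as mean ± SD of three biological replicates.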

[5] = system: HUVEC; experiment: Cytotoxicity against HUVEC after 24 hrs by MTT assay; format: cell-based; conditions: Homo sapiens; outline: as §1
[6] = system: MM96L; experiment: Cytotoxicity against human MM96L after 24 hrs by MTT assay; format: functional, cell-based; outline: as §1
[7] = system: HT-29; experiment: Cytotoxicity against human HT-29 after 48 hrs by MTT assay; format: functional, cell-based; conditions: HT-29, 48 h; outline: as §1
[8] = system: HUVEC; experiment: Cytotoxicity against HUVEC after 48 hrs by MTT assay; format: cell-based; conditions: Homo sapiens; outline: as §1
[9] = system: HFF-1; experiment: Cytotoxicity against human HFF1 after 48 hrs by MTT assay; format: cell-based; conditions: HFF-1, 48 h; outline: as §1
[10] = system: MM96L; experiment: Cytotoxicity against human MM96L after 48 hrs by MTT assay; format: functional, cell-based; outline: as §1
[11] = system: MDA-MB-231; experiment: cells; conditions: Homo sapiens, MDA-MB-231, 48 h

Row | IC50 [11] | Structure (SMILES) | IC50 [1] | IC50 [2] | IC50 [3] | IC50 [4] | IC50 [5] | IC50 [6] | IC50 [7] | IC50 [8] | IC50 [9] | IC50 [10]
1 |  | CC[C@H](C)[C@@H]1NC(=O)[C@H](Cc2ccc(O)cc2)NC(=O)[C@H](CO)NC(=O)C(N)C(=O)[C@H](CC(N)=O)NC(=O)[C@H](CCCCN)NC(=O)[C@H](CCCCN)NC(=O)[C@@H]2CSSC[C@@H]3NC(=O)[C@H](CCCCN)NC(=O)CNC(=O)[C@H](CCC(N)=O)NC(=O)[C@H](C(C)C)NC(=O)[C@@H]4CSSC[C@H](NC(=O)[C@H]([C@@H](C)O)NC(=O)[C@H](CSSC[C@H](NC1=O)C(=O)NCC(=O)N[C@@H](CCC(=O)O)C(=O)N[C@@H]([C@@H](C)O)C(=O)N4)NC(=O)CNC(=O)[C@@H]1CCCN1C(=O)[C@H]([C@@H](C)O)NC(=O)[C@H](Cc1ccc(O)cc1)NC3=O)C(=O)N[C@@H](CO)C(=O)N[C@@H](Cc1c[nH]c3ccccc13)C(=O)N1CCC[C@H]1C(=O)N[C@@H]([C@@H](C)CC)C(=O)N2 (stereo partly drawn) | 2.1 µM | 0.95 µM | 5.9 µM | > 10 µM | 1.6 µM | 1.3 µM |  |  |  | 
2 |  | CC[C@H](C)[C@@H]1NC(=O)[C@H](C)NC(=O)[C@H](CO)NC(=O)[C@H](CO)NC(=O)[C@H]([C@@H](C)CC)NC(=O)[C@@H]2CSSC[C@@H]3NC(=O)[C@H](C(C)C)NC(=O)[C@H](CCCCN)NC(=O)[C@H](CO)NC(=O)[C@H](CCCCN)NC(=O)[C@@H]4CSSC[C@H](NC(=O)[C@H](CO)NC(=O)[C@H](CCC(=O)O)NC(=O)CNC(=O)[C@H](CSSC[C@H](NC(=O)CNC1=O)C(=O)N[C@@H](CO)C(=O)N4)NC(=O)[C@@H]1CCCN1C(=O)[C@H]([C@@H](C)CC)NC(=O)CNC(=O)[C@H](CC(N)=O)NC(=O)[C@H](CCCNC(=N)N)NC(=O)[C@H](Cc1ccc(O)cc1)NC3=O)C(=O)N[C@@H](C(C)C)C(=O)N[C@@H](Cc1c[nH]c3ccccc13)C(=O)N[C@@H]([C@@H](C)CC)C(=O)N1CCC[C@H]1C(=O)N2 (cyclo(AIGCSCKSKVCYRNGIPCGESCVWIPCISS); disulfide 4-18, 6-22, 11-27) | 1.3 µM | 1.5 µM | 0.87 µM | 36 µM | 0.35 µM | 0.65 µM |  |  |  | 
3 |  | CC[C@H](C)[C@@H]1NC(=O)[C@@H]2CCCN2C(=O)[C@H](CC(C)C)NC(=O)CNC(=O)[C@H](CC(N)=O)NC(=O)[C@H](CCCCN)NC(=O)[C@H](Cc2ccc(O)cc2)NC(=O)[C@@H]2CSSC[C@@H]3NC(=O)[C@H](CCCCN)NC(=O)CNC(=O)[C@H](CC(C)C)NC(=O)[C@H](CC(C)C)NC(=O)[C@@H]4CSSC[C@H](NC(=O)[C@H](CO)NC(=O)[C@H](CSSC[C@H](NC1=O)C(=O)NCC(=O)N[C@@H](CCC(=O)O)C(=O)N[C@@H]([C@@H](C)O)C(=O)N4)NC(=O)CNC(=O)[C@@H]1CCCN1C(=O)[C@H]([C@@H](C)O)NC(=O)[C@H](Cc1ccc(O)cc1)NC3=O)C(=O)N[C@@H](CCCNC(=N)N)C(=O)N[C@@H](CCCNC(=N)N)C(=O)N1CCC[C@H]1C(=O)N[C@@H](C(C)C)C(=O)N2 (cyclo(CGETCLLGKCYTPGCSCRRPVCYKNGLPI); disulfide 1-15, 5-17, 10-22) | 1.9 µM | 2.3 µM |  | > 10 µM | 2.6 µM | 1.1 µM |  |  |  | 
4 |  | CC[C@H](C)[C@@H]1NC(=O)[C@@H]2CCCN2C(=O)[C@H](CCCCN)NC(=O)CNC(=O)[C@H](CC(N)=O)NC(=O)[C@H](CCCCN)NC(=O)[C@H](Cc2ccc(O)cc2)NC(=O)[C@H](CS)NC(=O)[C@H](CC(C)C)NC(=O)[C@H](C(C)C)NC(=O)[C@H](CCCNC(=N)N)NC(=O)[C@H](CCCCN)NC(=O)CNC(=O)[C@@H]2CSSC[C@@H]3NC(=O)[C@H]([C@@H](C)O)NC(=O)[C@H](CCC(=O)O)NC(=O)CNC(=O)[C@H](CSSC[C@H](NC(=O)CNC(=O)[C@@H]4CCCN4C(=O)[C@H]([C@@H](C)O)NC(=O)[C@H](Cc4ccc(O)cc4)NC(=O)[C@H](CS)NC(=O)[C@H](CCCCN)NC(=O)CNC(=O)[C@H](CC(C)C)NC(=O)[C@H](CC(C)C)NC3=O)C(=O)N[C@@H]([C@@H](C)O)C(=O)N2)NC1=O (cyclo(CGETCLLGKCYTPGCTCGKRVLCYKNGKPI); disulfide 1-15, 5-17) | 1.7 µM | 4.4 µM |  |  | 2.8 µM | 0.93 µM |  |  |  | 
5 |  | CC[C@H](C)[C@@H]1NC(=O)[C@@H]2CCCN2C(=O)[C@H](CC(C)C)NC(=O)CNC(=O)[C@H](CC(N)=O)NC(=O)[C@H](CCCCN)NC(=O)[C@H](Cc2ccc(O)cc2)NC(=O)[C@@H]2CSSC[C@@H]3NC(=O)[C@H](CCCCN)NC(=O)CNC(=O)[C@H](Cc4ccccc4)NC(=O)[C@H](C(C)C)NC(=O)[C@@H]4CSSC[C@H](NC(=O)[C@H](CO)NC(=O)[C@H](CSSC[C@H](NC1=O)C(=O)NCC(=O)N[C@@H](CCC(=O)O)C(=O)N[C@@H]([C@@H](C)O)C(=O)N4)NC(=O)CNC(=O)[C@@H]1CCCN1C(=O)[C@H]([C@@H](C)O)NC(=O)[C@H](CC(N)=O)NC3=O)C(=O)N[C@@H](CCCNC(=N)N)C(=O)N[C@@H](CCCNC(=N)N)C(=O)N1CCC[C@H]1C(=O)N[C@@H]([C@@H](C)CC)C(=O)N2 (cyclo(CGETCVFGKCNTPGCSCRRPICYKNGLPI); disulfide 1-15, 5-17, 10-22) | > 3 µM | > 10 µM | > 10 µM | > 10 µM | > 3 µM | > 3 µM |  |  |  | 
6 |  | CC[C@H](C)[C@H](NC(=O)CN)C(=O)NCC(=O)N[C@@H](C)C(=O)N[C@H](C(=O)N[C@@H](CC(C)C)C(=O)N[C@@H](CCCCN)C(=O)N[C@H](C(=O)N[C@@H](CC(C)C)C(=O)N[C@H](C(=O)N[C@H](C(=O)NCC(=O)N[C@@H](CC(C)C)C(=O)N1CCC[C@H]1C(=O)N[C@@H](C)C(=O)N[C@@H](CC(C)C)C(=O)N[C@H](C(=O)N[C@@H](CO)C(=O)N[C@@H](Cc1c[nH]c2ccccc12)C(=O)N[C@H](C(=O)N[C@@H](CCCCN)C(=O)N[C@@H](CCCNC(=N)N)C(=O)N[C@@H](CCCCN)C(=O)N[C@@H](CCCNC(=N)N)C(=O)N[C@@H](CCC(N)=O)C(=O)N[C@@H](CCC(N)=O)C(N)=O)[C@@H](C)CC)[C@@H](C)CC)[C@@H](C)O)[C@@H](C)O)C(C)C)C(C)C [MELITTIN] |  |  |  | 0.96 µM |  |  |  |  |  | 
7 | 0.001 µM | CC(=O)O[C@H]1C(=O)[C@@]2(C)[C@H]([C@H](OC(=O)c3ccccc3)[C@]3(O)C[C@H](OC(=O)[C@H](O)[C@@H](NC(=O)c4ccccc4)c4ccccc4)C(C)=C1C3(C)C)[C@]1(OC(C)=O)CO[C@@H]1C[C@@H]2O [PACLITAXEL] | > 10 µM | 0.2 µM | 0.07 µM |  | > 10 µM | > 10 µM | 0.01 µM | > 10 µM | > 10 µM | > 10 µM
